The subject of one test is KB. In words: Cytotoxicity against human KB cells after 48 hrs by MTT assay. It is filed as functional, cell-based.
Test [1] can be described thus: Cytotoxicity against human multidrug-resistant KB-C2 cells after 48 hrs by MTT assay. In kind it is functional, cell-based. The settings on record: KB-C2, 48 h. In short, it runs like this:
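Seeded 5 × 10³ cells/well, preincubated 24 h, then compounds at 2, 10, 50, 100 µg/mL in medium (0.5% DMSO final) for 48 h. MTT 0.5 mg/mL for 4 h, formazan dissolved in DMSO, OD 540 nm; IC50 relative to vehicle controls.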
(In general: Formazan colour is commonly taken as a measure of viable cells.)

Test [2] has as its system KB-C2. In words: Inhibition of P-gp-mediated multidrug-resistance in human KB-C2 cells assessed as increase in colchicine-induced cytotoxicity at 5 ug/ml after 48 hrs by MTT assay. In kind it is cell-based.
Test [3] relates to KB-C2. In words: Inhibition of P-gp-mediated multidrug-resistance in human KB-C2 cells assessed as increase in colchicine-induced cytotoxicity at 1 ug/ml after 48 hrs by MTT assay. It is filed as cell-based.

In general, IC50 refers to the concentration needed to halve the response being measured. Read a high IC50 as weaker potency in that assay. `CCNC(=O)CC(=O)O[C@@H]1CC[C@]2(C)[C@H]3C[C@@H](OC(C)=O)[C@@H]4[C@@H]([C@]5(C)CC[C@H](C(C)(C)O)O5)CC[C@@]4(C)[C@]3(C)CC[C@H]2C1(C)C`: the concentration for half-maximal inhibition (IC50) in the test on KB came to 39.7 µM; in test [1] it was 43.9 µM. In addition, the fold change (FC) with KB-C2 [2] came to 53.9; in the test with KB-C2 [3], 2.6.

With `CNC(=O)CC(=O)O[C@@H]1CC[C@]2(C)[C@H]3C[C@@H](OC(C)=O)[C@@H]4[C@@H]([C@]5(C)CC[C@H](C(C)(C)O)O5)CC[C@@]4(C)[C@]3(C)CC[C@H]2C1(C)C`, the 50% inhibitory concentration (IC50) was found to be 40.9 µM in the test with KB and 43.1 µM in test [1]. The fold change (FC) in the test on KB-C2 [2] came out at 74.4; in the test on KB-C2 [3], 4.7.

Regarding `CC(=O)O[C@@H]1C[C@@H]2[C@@]3(C)CC[C@@H](OC(=O)CC(=O)NC(C)(C)C)C(C)(C)[C@@H]3CC[C@@]2(C)[C@]2(C)CC[C@H]([C@]3(C)CC[C@H](C(C)(C)O)O3)[C@@H]12`, the half-maximal inhibitory concentration (IC50) with KB came out at 40.5 µM; in test [1], 47.9 µM. The fold change (FC) stood at 9.8 in the test on KB-C2 [2] and 1.1 in the test with KB-C2 [3].

For `COC(=O)CC(=O)O[C@@H]1CC[C@]2(C)[C@H]3CC[C@@H]4[C@@H]([C@]5(C)CC[C@H](C(C)(C)O)O5)CC[C@@]4(C)[C@]3(C)CC[C@H]2C1(C)C`, the values for the IC50 (with KB; in test [1]) were 45.4 µM and 56.6 µM, respectively. Besides, the fold change (FC) in the test with KB-C2 [2] amounted to 14.8; with KB-C2 [3], 1.1.

Take `COC(=O)CC(=O)O[C@@H]1CC[C@]2(C)[C@H]3C[C@@H](OC(C)=O)[C@@H]4[C@@H]([C@]5(C)CC[C@H](C(C)(C)O)O5)CC[C@@]4(C)[C@]3(C)CC[C@H]2C1(C)C` [METHYL PAPYRIFERATE]: the concentration for half-maximal inhibition (IC50) in the test on KB came to 26.7 µM; in test [1] it was 32.1 µM. Moreover, the fold change (FC) in the test on KB-C2 [2] amounted to 51.6; with KB-C2 [3] it was 1.5.

Take `CC(=O)O[C@@H]1C[C@@H]2[C@@]3(C)CC[C@@H](OC(=O)CC(N)=O)C(C)(C)[C@@H]3CC[C@@]2(C)[C@]2(C)CC[C@H]([C@]3(C)CC[C@H](C(C)(C)O)O3)[C@@H]12`: the concentration for half-maximal inhibition (IC50) in the test on KB came out at 39.3 µM; in test [1], 43.7 µM. The fold change (FC) amounted to 49.3 in the test on KB-C2 [2] and 2.1 in the test on KB-C2 [3].

With `CCCNC(=O)CC(=O)O[C@@H]1CC[C@]2(C)[C@H]3C[C@@H](OC(C)=O)[C@@H]4[C@@H]([C@]5(C)CC[C@H](C(C)(C)OC(=O)C(=O)NCCC)O5)CC[C@@]4(C)[C@]3(C)CC[C@H]2C1(C)C`, the IC50 was 24.8 µM in the test with KB and 26.6 µM in test [1]. Moreover, the fold change (FC) came to 68.8 in the test on KB-C2 [2] and 1.2 in the test on KB-C2 [3].

Consider `CC(=O)O[C@@H]1C[C@@H]2[C@@]3(C)CC[C@@H](OC(=O)CC(=O)N(C)C)C(C)(C)[C@@H]3CC[C@@]2(C)[C@]2(C)CC[C@H]([C@]3(C)CC[C@H](C(C)(C)O)O3)[C@@H]12`, for which the figures for the 50% inhibitory concentration (IC50) (in the test on KB; in test [1]) were 25.2 µM and 28 µM, respectively. In addition, the fold change (FC) in the test with KB-C2 [2] came to 87.5; with KB-C2 [3], 2.4.

As for `CCOC(=O)CC(=O)O[C@@H]1CC[C@]2(C)[C@H]3CC[C@@H]4[C@@H]([C@]5(C)CC[C@H](C(C)(C)O)O5)CC[C@@]4(C)[C@]3(C)CC[C@H]2C1(C)C`, the concentration for half-maximal inhibition (IC50) (with KB; in test [1]) was more than 100 µM throughout.

Consider `COc1ccc(OC)c(NC(=O)CC(=O)O[C@@H]2CC[C@]3(C)[C@H]4C[C@@H](OC(C)=O)[C@@H]5[C@@H]([C@]6(C)CC[C@H](C(C)(C)O)O6)CC[C@@]5(C)[C@]4(C)CC[C@H]3C2(C)C)c1`, for which the IC50 (in the test on KB; in test [1]) was more than 100 µM each time.

For the compound `CC(=O)O[C@@H]1C[C@@H]2[C@@]3(C)CC[C@@H](OC(=O)CC(=O)N4CCOCC4)C(C)(C)[C@@H]3CC[C@@]2(C)[C@]2(C)CC[C@H]([C@]3(C)CC[C@H](C(C)(C)O)O3)[C@@H]12`, the values for the IC50 (in the test on KB; in test [1]) were 30.8 µM and 27.5 µM, respectively. In addition, the fold change (FC) in the test on KB-C2 [2] is 185; with KB-C2 [3] it was 17.4.
